Data reported in ChEMBL document CHEMBL1145542, “Discovery of a new class of potent, selective, and orally bioavailable CRTH2 (DP2) receptor antagonists for the treatment of allergic inflammatory diseases” (J Med Chem, 2008).

Columns and labels:
[1] = molecular target: T1, Prostaglandin D2 receptor 2 (Homo sapiens, UniProt Q9Y5Y4); assay: Displacement of [3H]PGD2 from human CRTH2 receptor expressed in CHO cells; format: cell-based
T1 sequence (Q9Y5Y4 whole entry): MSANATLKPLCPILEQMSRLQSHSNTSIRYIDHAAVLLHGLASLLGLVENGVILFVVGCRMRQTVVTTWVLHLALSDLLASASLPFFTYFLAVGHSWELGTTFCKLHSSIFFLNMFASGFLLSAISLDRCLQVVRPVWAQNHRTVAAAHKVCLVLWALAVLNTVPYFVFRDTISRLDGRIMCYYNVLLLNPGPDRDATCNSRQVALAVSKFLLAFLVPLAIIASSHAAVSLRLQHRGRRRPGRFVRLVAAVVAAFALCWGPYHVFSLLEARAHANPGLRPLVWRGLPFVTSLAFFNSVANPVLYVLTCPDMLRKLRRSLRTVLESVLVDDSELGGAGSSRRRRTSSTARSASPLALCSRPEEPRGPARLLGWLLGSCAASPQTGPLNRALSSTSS
In short: (§1)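 Scintillation proximity competition assay: 2–5 µg human or mouse CRTH2 membranes (nitrogen-cavitation, differential centrifugation) with WGA-SPA beads and 1.5 nM [3H]PGD2 in 10 mM HEPES/KOH pH 7.4, 10 mM MnCl2, protease inhibitors, 1% Me2SO, 90 min shaking at room temperature. Nonspecific binding with 1 µM PGD2. Ki by Cheng–Prusoff, mean of ≥3 independent experiments.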

[2] = molecular target: T2, Prostaglandin D2 receptor 2 (Mus musculus, UniProt Q9Z2J6); assay: Displacement of [3H]PGD2 from mouse CRTH2 receptor expressed in HEK293 cells; format: cell-based; in short: as §1
T2 sequence (Q9Z2J6 whole entry): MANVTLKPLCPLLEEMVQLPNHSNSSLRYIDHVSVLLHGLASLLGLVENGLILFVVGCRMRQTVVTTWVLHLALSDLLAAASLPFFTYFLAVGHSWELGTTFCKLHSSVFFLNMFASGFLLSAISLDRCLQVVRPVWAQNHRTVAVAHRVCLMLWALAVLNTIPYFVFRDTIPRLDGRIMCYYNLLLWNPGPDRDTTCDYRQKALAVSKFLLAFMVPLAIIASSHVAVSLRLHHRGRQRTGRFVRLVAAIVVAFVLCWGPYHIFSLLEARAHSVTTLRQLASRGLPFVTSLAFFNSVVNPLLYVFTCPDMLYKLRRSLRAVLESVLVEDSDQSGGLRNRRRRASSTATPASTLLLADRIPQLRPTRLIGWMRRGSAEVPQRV

[3] = molecular target: T1, Prostaglandin D2 receptor 2; assay: Antagonist activity at human CRTH2 receptor expressed in CHO cell membrane by [35S]GTP-gamma-S binding assay; format: functional, cell membranes
In short: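 [35S]GTPγS binding at 30 °C on 10 µg human CRTH2 membranes in 20 mM HEPES/KOH pH 7.4, 10 mM MgCl2, 10 µg/mL saponin, 3 µM GDP, 150 mM NaCl, 2% Me2SO. PGD2 preincubation 10 min (antagonist mode: 80 nM PGD2), then 0.15 nM [35S]GTPγS for 30 min. Nonspecific binding with 10 µM GTPγS; stopped by centrifugation, scintillation counting.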

[4] = Intrinsic clearance per mg of protein in human liver microsomes at 3 uM; format: ADME, Microsome
In short: (§2)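 Rat or human liver microsomes (0.5 mg/mL final) in 0.1 M phosphate pH 7.4 with 3 µM compound (1% DMSO), preincubated at 37 °C, started with 1 mM NADPH. Quenched with cold acetonitrile at 0, 15, 30, 45 min; LC/MS-MS of compound disappearance gives intrinsic clearance.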

[5] = Lipophilicity, log D of the compound; format: physicochemical; details: octanol/water
[6] = Intrinsic clearance per mg of protein in rat liver microsomes at 3 uM; format: ADME, Microsome; in short: as §2
[7] = Apparent permeability across human Caco-2 cell membrane at 10 uM; format: ADME, cell-based
In short: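 Caco-2 monolayers grown 21 days on Transwell filters; TEER above 800 ohm·cm² required. 10 µM test compound in HBSS added apically (A to B) or basolaterally (B to A), 2 h at 37 °C. Both compartments sampled, analysed by LC/MS-MS.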

[8] = AUC (0 to last t) in rat at 1 mg/kg, iv; format: ADME, organism-based; set-up: time 0 - last, dose 1 mg/kg, route intravenous; details: plasma
In short: (§3)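 Male Sprague–Dawley or Janvier rats, three per route, dosed by oral gavage or iv bolus. Serial blood drawn through an indwelling carotid catheter up to 24 h post dose. Plasma pooled by time point, analysed by LC-MS/MS; non-compartmental analysis.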

[9] = AUC (0 to last t) in rat at 5 mg/kg, po; format: ADME, organism-based; set-up: time 0 - last, dose 5 mg/kg, route oral; details: plasma; in short: as §3
[10] = Oral bioavailability in rat at 5 mg/kg; format: ADME, organism-based; details: in vivo; in short: as §3
[11] = Cmax in rat at 1 mg/kg, iv; format: ADME, organism-based; set-up: dose 1 mg/kg, route intravenous; details: in vivo; in short: as §3
[12] = Cmax in rat at 5 mg/kg, po; format: ADME, organism-based; set-up: dose 5 mg/kg, route oral; details: in vivo; in short: as §3
[13] = Tmax in rat at 1 mg/kg, iv; format: ADME, organism-based; set-up: dose 1 mg/kg, route intravenous; details: in vivo; in short: as §3
[14] = Tmax in rat at 5 mg/kg, po; format: ADME, organism-based; set-up: dose 5 mg/kg, route oral; details: in vivo; in short: as §3
[15] = Half life in rat at 1 mg/kg, iv; format: ADME, organism-based; set-up: dose 1 mg/kg, route intravenous; details: in vivo; in short: as §3
[16] = Clearance in rat at 1 mg/kg, iv; format: ADME, organism-based; set-up: dose 1 mg/kg, route intravenous; details: in vivo; in short: as §3
[17] = Volume of distribution at steady state in rat at 1 mg/kg, iv; format: ADME, organism-based; set-up: dose 1 mg/kg, route intravenous; details: in vivo, read-out: Vdss; in short: as §3

Ki [1] [µM]	IC50 [3] [µM]	microsomal CLint at 3 µM [6] [µL/min/mg]	further results	SMILES
0.702	–	–	Ki [2]: 0.48 µM	O=C(O)CN1C(=O)C2(CC(=O)N(Cc3ccccc3)C2)c2cc(Cl)ccc21 (stereo not given)
0.758	–	–	EC50 [3]: 5.6 µM	O=C(O)CCCN1C(=O)C2(CC(=O)N(Cc3ccc(Cl)cc3)C2=O)c2cc(Cl)ccc21 (stereo not given)
0.024	0.048	–	–	O=C(O)CN1C(=O)C2(CC(=O)N(Cc3csc(-c4cccc(Cl)c4)n3)C2=O)c2cc(Cl)ccc21 (stereo not given)
0.037	–	–	microsomal CLint at 3 µM [4]: 4 µL/min/mg; logD [5]: -0.9	O=C(O)CN1C(=O)C2(CC(=O)N(Cc3cc(F)cc(F)c3)C2=O)c2cc(Cl)ccc21 (stereo not given)
0.072	–	68	microsomal CLint at 3 µM [4]: 9 µL/min/mg; Papp at 10 µM [7]: 8 nm/s	COc1cccc(CN2C(=O)C[C@]3(C2=O)C(=O)N(CC(=O)O)c2ccc(Cl)cc23)c1
0.036	0.082	–	–	O=C(O)CN1C(=O)C2(CC(=O)N(Cc3cc(Cl)cc(Cl)c3)C2=O)c2cc(Cl)ccc21 (stereo not given)
0.043	–	24	microsomal CLint at 3 µM [4]: 2 µL/min/mg; logD [5]: -0.3	O=C(O)CN1C(=O)C2(CC(=O)N(Cc3cc(F)ccc3Cl)C2=O)c2cc(Cl)ccc21 (stereo not given)
0.012	–	66	–	COc1c(C)cnc(CN2C(=O)CC3(C2=O)C(=O)N(CC(=O)O)c2ccc(Cl)cc23)c1C (stereo not given)
0.0038	0.019	–	Papp at 10 µM [7]: 21 nm/s; logD [5]: -0.3; AUC(0-t) [8]: 0.247 µg·h/mL; AUC(0-t) [9]: 0.00201 µg·h/mL; bioavailability [10]: 0.2%; Cmax [11]: 1.97 µg/mL; Cmax [12]: 0.006 µg/mL; Tmax [13]: 0 h; Tmax [14]: 15 min; half-life [15]: 6 min; clearance [16]: 4 L/h/kg; Vd [17]: 0.4 L/kg	Cc1noc(-c2ccccc2)c1CN1CC2(CC1=O)C(=O)N(CC(=O)O)c1ccc(Cl)cc12 (stereo not given)
0.025	0.296	–	–	O=C(O)CN1C(=O)C2(CC(=O)N(Cc3cccc(F)c3F)C2=O)c2cc(Cl)ccc21 (stereo not given)
0.169	–	> 60	–	COc1cccc(CN2C(=O)CC3(C2=O)C(=O)N(CC(=O)O)c2ccc(Cl)cc23)c1 (stereo not given)
0.0076	0.021	26	logD [5]: -0.6	Cc1onc(-c2ccccc2)c1CN1C(=O)CC2(C1=O)C(=O)N(CC(=O)O)c1ccc(Cl)cc12 (stereo not given)
0.497	–	–	–	O=C(O)CN1C(=O)C2(CC(=O)N(Cc3nnc(C4CC4)s3)C2=O)c2cc(Cl)ccc21 (stereo not given)
0.212	–	–	–	COc1ccc(-c2nc(CN3C(=O)CC4(C3=O)C(=O)N(CC(=O)O)c3ccc(Cl)cc34)no2)cc1 (stereo not given)
